The campaign covered roughly 370,000 compounds. About 2,000 (0.54%) were called active. For the sample, actives were picked, then their nearest neighbours and some compounds at random. A number with no mark means an inactive call.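 The calls were made as follows: active = inhibition exceeding the mean over every tested compound plus 3 SD (cut at about 30% in these data); inactive = the rest.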

(Lyso)-N-acylphosphatidylethanolamine lipase (Mus musculus), sequence (Q8VD66 whole entry, looked up): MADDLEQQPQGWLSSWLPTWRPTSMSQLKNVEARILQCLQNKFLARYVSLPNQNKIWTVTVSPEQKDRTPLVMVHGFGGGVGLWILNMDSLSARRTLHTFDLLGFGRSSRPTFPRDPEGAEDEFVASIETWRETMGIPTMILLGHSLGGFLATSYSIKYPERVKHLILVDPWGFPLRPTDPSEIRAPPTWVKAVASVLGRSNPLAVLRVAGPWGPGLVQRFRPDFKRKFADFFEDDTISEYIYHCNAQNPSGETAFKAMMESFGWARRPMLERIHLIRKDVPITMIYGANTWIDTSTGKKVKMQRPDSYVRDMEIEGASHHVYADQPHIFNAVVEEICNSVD

The assay has as its target (Lyso)-N-acylphosphatidylethanolamine lipase (Mus musculus) (UniProt Q8VD66). As to the kind of experiment: ABHD4 inhibitors, primary screen, biochemical, fluorescence polarization, mouse (AID 720543).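 Also: 0% = plate median of compound wells and 100% = S159A mutant with DMSO.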 Particulars: purified mABHD4, FP-Rh probe fluorescence polarization; at 8.92 µM; stronger effect = higher value. The method in brief:
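Test system: mABHD4 protein; Read-out basis: % inhibition; Incubation: 45 min + 60 min at 25 °C; Repeats: single replicate; Technique: fluorescence polarization with parallel and perpendicular emission, 525/598 nm; Compound: 8.92 µM, single dose; Benchmarks: full inhibition S159A mutant plus DMSO, zero as sample-well median.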
`Cc1ccc(NC(=O)Cc2nc(COC(=O)C(C)NS(=O)(=O)c3ccc(C)cc3)cs2)cc1` (stereo not drawn): the inhibition was 30% (active).
As for `COc1ccccc1C1=Nc2cccc3cccc(c23)N1`, the inhibition was 56.6% (active).
The same measure for `CCOC(=O)[C@]12CCC=C1N(Cc1ccccc1)C(=O)[C@H](CC(=O)N1CCCC1)C2`: -6.55%.
The same measure for `COCc1cccc(-c2csc(C(O)c3ccc(F)cc3)n2)c1` (stereo not drawn): -6.65%; for `CCOc1ccc(S(=O)(=O)NCCC(=O)NCC(C)(C)N2CCOCC2)cc1`: 4.91%; for `COc1ccc(-c2ccccc2C2Cc3nnccc3CN2C(=O)Nc2ccccc2)cc1` (stereo not drawn): -13%.
The value for `N#Cc1ccc(OC[C@@H](O)CN2CCC(C(O)(c3ccccc3)c3ccccc3)CC2)c(F)c1` was 3.13%; that for `COC(=O)C1CCCCN1C(=O)c1ccc(OC2CCN(C(C)=O)CC2)c(OC)c1` (stereo not drawn) was -4.35%; that for `COc1ccc(C(=O)NC(=S)N2CCCCC2c2cccnc2)cc1OC` (stereo not drawn) was -3.67%.
As for `Cc1cc2nc3c(=O)[nH]c(=O)nc-3n(C[C@H](O)[C@H](O)[C@H](O)CO)c2cc1C`, the inhibition was 15.4%.
`COC(=O)[C@H](C(C)C)N(CCc1cn(Cc2ccccc2)nn1)S(=O)(=O)c1ccc(F)cc1Br`: the inhibition is -6.45%.
For `CN(C)S(=O)(=O)c1cccc(C(=O)N/N=C\c2ccco2)c1`, the inhibition is 5.39%.
As to `NC1=CC(=O)C(=O)c2cccnc21`, the inhibition was 59.2% (active).
The value for `CC(C)(C)c1ccc(C(=O)Nc2cc(Cl)c(Br)cc2C(=O)O)cc1` was -156%; that for `O=C(CN1CCCCCC1)N1c2ccccc2Sc2ccc(C(F)(F)F)cc21` was -5.91%; that for `CN(C)c1ccc(N/C=C/C(=O)C(F)(F)F)cc1` was 49.4% (active).
The same measure for `CC(=O)N(c1ccc2oc(=O)sc2c1)S(=O)(=O)c1ccc(C)cc1`: 7.97%; for `COC(=O)[C@]12C[C@H](CC(=O)NCc3ccccc3)C(=O)N(CCc3ccc(OC)c(OC)c3)C1=C[C@H](C(C)(C)C)O[C@@H]2C`: 4.6%; for `COc1ccc(C(C#N)Nc2ccc(C)cc2)cc1` (stereo not drawn): 0.68%.
The value for `Nc1[nH]c(C(=O)c2ccccc2)c(-c2ccc(Cl)cc2Cl)c1C(=O)c1ccccc1` was -1.34%.
For the molecule `CC(Oc1ccc(Cl)cc1)c1ccnn1S(C)(=O)=O` (stereo not drawn), the inhibition was 1.1%.
The value for `COc1cc(NC(=S)NNC(=O)CC(C)C)c(OC)cc1Cl` was 1.23%; that for `Oc1ccc(/C=N/Nc2ccc(C(F)(F)F)cn2)cc1O` was 36.2% (active).
The value for `COC(=O)C(C)N(C#N)c1nc(C)nc(C)n1` (stereo not drawn) was -1.89%; that for `Cc1ccc(F)cc1NC(=O)c1cccc(N(C)C)c1` was -2.26%.
The same measure for `CC1CCN(c2ccc(S(=O)(=O)Nc3cc(C(=O)O)cc(C(=O)O)c3)cc2[N+](=O)[O-])CC1`: -0.48%; for `Cc1ccccc1CN1CCCCC(NC(=O)Nc2ccccc2F)C1=O` (stereo not drawn): 3.77%.
`O=c1cnnc(Nc2ccccc2)[nH]1`: the inhibition was 4.6%.
The value for `FC(F)(F)c1cccc(NC(=S)OC2CCC23CCC(c2ccccc2)CC3)c1` (stereo not drawn) was -21.8%.
With `Cc1ccccc1N1CCN(Cc2nc(Cc3ccccc3F)no2)CC1`, the inhibition is -7.9%.
The value for `Cc1cccc(-n2cnc(C(=O)NNC(=S)Nc3ccccc3)c2)n1` was 43.3% (active); that for `C[C@H]1[C@H](NC(=O)c2cccc(N(C)C)c2)CC[C@@]23CCCN2C(=O)CCC[C@@H]13` was 4.02%.
Turning to `CCOC(=O)C1CCN(C(=O)C(C)(C)NC(=O)Nc2ccccc2Cl)CC1`, the inhibition was -3.65%.
The value for `CC1CCN(c2ccc(C(=O)Nc3nnc(C4CC4)s3)cc2[N+](=O)[O-])CC1` was 2.94%; that for `O=C(O)c1ccc(N/N=C/c2cn(-c3ccccc3)nc2-c2cccs2)cc1` was 34.6% (active).
The same measure for `Cc1ccc(C)c(NC(=O)NNC(=O)c2ccc3ccccc3c2O)c1`: 8.45%; for `COc1ccccc1NC(=O)CCC(=O)OC(C)C(=O)c1ccccc1` (stereo not drawn): 4.06%.
Take `COC(=O)C[C@@H]1CC[C@@H]2[C@@H](COc3ccc(NC(=O)Nc4ccc(F)c(F)c4)cc3C(=O)N2C)O1`: the inhibition was 4.06%.
The same measure for `CNc1[nH]ncc1[N+](=O)[O-]`: 7.62%; for `O=C(NNC(=S)Nc1ccccc1)c1cccc(S(=O)(=O)N2CCOCC2)c1`: 1.73%; for `C[C@@H](NC(=O)c1ccccc1OCC(=O)Nc1ccc(I)cc1)C(=O)N(C)Cc1ccccc1`: -28.4%.
The value for `COC(=O)[C@]12C[C@H](CC(=O)NCc3cccc4ccccc34)C(=O)N(CCc3ccc(OC)c(OC)c3)C1=C[C@H](C1CCCC1)O[C@@H]2C` was -10.3%; that for `CCN(CC)CCCC(C)n1c2nc(=O)[nH]c(=O)c-2nc2cc(Cl)ccc21` (stereo not drawn) was 29.5% (active); that for `CC1CN(/C=C/C(=O)C(F)(F)F)CC(C)O1` (stereo not drawn) was -3.37%.
The value for `C/C=C/C(=O)OCc1csc(CC(=O)Nc2ccccc2C)n1` was -5.94%.
Regarding `Cn1c(SCC(=O)N/N=C/c2ccc(O)c(O)c2)nc2ccccc21`, the inhibition is 30.7% (active).
The value for `CCOC(=O)c1cc(-c2sc(NC(=O)c3ccccc3)nc2C)n(-c2ccc(Br)cc2)n1` was 1.18%.
The same measure for `COc1ccccc1-c1n[nH]nc1C1=CC(=O)CC(C)(C)C1`: -5.54%; for `CCOC(=O)C1Nc2ccc(C(F)(F)F)cc2C2C=CCC12` (stereo not drawn): 41.8% (active).
The value for `COc1ccc(C(CC(=O)c2ccccc2)S(=O)(=O)c2ccccc2)cc1` (stereo not drawn) was -2.98%.
With `O=C(O)c1ccccc1/C=N/Nc1ccc(S(=O)(=O)Nc2ccc(Cl)cc2)cc1[N+](=O)[O-]`, the inhibition was 43.8% (active).
Take `Cc1cc2ccccc2n1CCNC(=O)COc1ccc2ccccc2c1`: the inhibition was 40.9% (active).
The value for `CC(=O)Nc1ccc(NC(=O)c2ccc3c(c2)C(=O)N(c2ccccc2C)C3=O)cc1` was -1.82%; that for `N#C/C(=C\c1ccc(O)c(O)c1)C(=O)NCc1ccccc1` was 47% (active); that for `CC(C)c1ccc(CC(=O)N2CCC2(C)C(=O)NS(=O)(=O)c2ccc(C(C)(C)C)cc2)cc1` (stereo not drawn) was 59% (active).
With `Nc1[nH]c(C(=O)c2ccccc2)c(-c2ccc(Br)cc2)c1C(=O)NC1CC1`, the inhibition is 1.95%.
The same measure for `COCc1cc(N2CCN(C(=O)OC(C)(C)C)C[C@@H]2C)ccc1N1CCN(Cc2ccccc2)[C@H](C)C1`: -12.1%; for `Cc1cc(C)nc(NC(=S)N2CCN(c3ccc(C(F)(F)F)cn3)CC2)c1`: 8.35%; for `O=C(NC(=S)Nc1ccc(Cl)c(C(=O)O)c1)c1cncc(Br)c1`: -0.66%.
The value for `CCCNC(=O)Nc1ccc2c(c1)C(=O)N(C)[C@H]1CC[C@H](CC(=O)NCC3CCCCC3)O[C@@H]1CO2` was 12.2%; that for `COc1ccc(Br)cc1/C=N/Nc1ccc(Cl)c(C(=O)O)c1` was 40.3% (active).
The same measure for `C/C(=N/N1CCN(Cc2cccc3ccccc23)CC1)c1cccnc1`: -2.15%; for `COC(=O)C[C@@H]1CC[C@@H]2[C@H](COc3ccc(NC(=O)c4cccc(F)c4)cc3C(=O)N2C)O1`: -0.54%; for `C=C1C(C(C)C)N(C)C2=NC(c3ccccc3)CC(=O)N12` (stereo not drawn): -4.4%.
For the molecule `CC1(C)OC(=O)C(=CNC(CO)C(=O)O)C(=O)O1` (stereo not drawn), the inhibition is 5.15%.
The same measure for `O=[N+]([O-])c1cc(Cl)cc(/C=N/NC(=S)Nc2cc(S(=O)(=O)N3CCOCC3)ccc2Cl)c1O`: 32.2% (active).
The value for `Cc1ccc(S(=O)(=O)N(C)C)cc1NC(=O)COC(=O)C1COc2ccccc2O1` (stereo not drawn) was -2.17%; that for `Cc1nc2sccn2c(=O)c1S(=O)(=O)NCCc1ccccc1` was 0.82%; that for `CCOC(=O)[C@@]12CCC3=C1N(CCC3)C(=O)[C@H](CC(=O)N1CCN(C(=O)c3ccco3)CC1)C2` was 2.38%.
The value for `CCOCCOCCC(C(=O)O)P(=O)(c1ccccc1)c1ccccc1` (stereo not drawn) was 4.54%; that for `C=CCNC(=S)N1CCN(CCN=Cc2c(C)[nH]n(-c3ccc([N+](=O)[O-])cc3)c2=O)CC1` was -6.41%.
Consider `COc1ccc(Br)cc1CN(C)CC(=O)Nc1cc(Cl)cc(Cl)c1`, for which the inhibition was 6.47%.
Take `O=C(OCc1ccccc1F)c1ccc2c(c1)OCCO2`: the inhibition was 1.07%.
The same measure for `CCOC(=O)Cn1c2c(n(-c3ccc(F)cc3)c1=O)C=C(c1ccccc1)[C@@H](C)C(C(=O)N(C)C1CCCCC1)=C2`: 34.2% (active); for `NC(=O)C1CCN(C(=O)c2cc(S(=O)(=O)N3CCN(c4ccccc4)CC3)ccc2Cl)CC1`: 6.55%.
The value for `CCCC(=O)N1CCC1(C)C(=O)NS(=O)(=O)c1ccc(Cl)cc1` (stereo not drawn) was -1.74%; that for `Oc1ccc2ccccc2c1N=Nc1nccs1` was 61.8% (active); that for `Nn1c(SCC(=O)N2c3ccccc3Sc3ccccc32)nnc1-c1n[nH]c2c1CCC2` was -15.8%.
The same measure for `O=C(Nn1c(SCc2ccc([N+](=O)[O-])cc2)nc2ccccc2c1=O)c1ccc(F)cc1`: -52.4%; for `Cc1ccc(S(=O)(=O)N2CCC(C(=O)N[C@@H](C)C(=O)NCc3ccco3)CC2)cc1`: -2.84%.
As to `O=C1COc2ccc(C(=O)COC(=O)c3ccccc3Cl)cc2N1`, the inhibition was -1.93%.
For `COc1ccccc1Cc1c(-c2ccc(Cl)cc2)nc2ccc(Cl)cn12`, the inhibition is -4.24%.
The same measure for `O=[N+]([O-])/C=C/c1ccc2c(ccn2Cc2ccccc2)c1`: -15%; for `O=C(NNc1c2ccccc2nc2ccccc12)c1cc2ccccc2cc1O`: 31.3% (active); for `CC(C)c1ccc(NC(=S)NC2CC3C=CC2C3)cc1` (stereo not drawn): -0.07%.
The value for `O=C(OCC#CCSc1nnc(-c2ccco2)o1)c1ccc(F)cc1` was -9.72%; that for `Cc1ccc(S(=O)(=O)N2CCCC2C(=O)NCc2ccco2)cc1` (stereo not drawn) was 5.4%; that for `Cc1cccc(N2CCN(Cc3nc(C4CC4)no3)CC2)n1` was 53.8% (active).

In general, inhibition refers to the change of the read-out against control, counted positive when it falls.

Source of the values: PubChem BioAssay AID720543 (The Scripps Research Institute Molecular Screening Center, 2013).
